GSIS activator = primary screen for activators of insulin secretion dependent on glucose, INS-1E cells, GLuc reporter luminescence. actives 0.61% (n = 370,000). activation, % at 16.6 µM. INS-1E GLuc reporter insulin secretion, 2-3 h;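 active = lowest replicate activation of at least 40%, so every replicate reaches that level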;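 note: 0% = median of neutral control wells and 100% = median of IBMX positive control wells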
Ecoli rRNA inh = inhibits bacterial ribosomal RNA function over humanized ribosomes | E. coli WT GFP vs humanized-ribosome RFP mutants, fluorescence, 24 h; stronger effect = lower value; DMSO median 0, no signal -100 | AID 720706 | GFP signal change (wild-type ribosome), % (concentration not given with the values) | actives 1.6% (n = 350,000);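 active = significant combined selectivity score with lowered wild-type GFP, culture density cut under 30%, mutant RFP and density less affected; inactive = any of these conditions unmet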
Env fusion inh = blocks HIV Env-driven cell-cell fusion | HeLa-JRFL Env/CEM21 cell fusion, luciferase | inhibition, % at 12.3 µM | actives 1.1% (n = 360,000) | AID 651610;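 active = mean replicate inhibition score of at least 50 and every replicate individually at or above 50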;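 note: 0% = plate neutral controls and 100% = maraviroc near 300 nM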
F508del corr = correctors of CFTR F508del function in bronchial epithelial cells | CFBE cells, YFP halide quenching; stimulated with forskolin plus potentiator P3; % fluorescence drop versus neutral controls | activity (quench increase), % at 7.58 µM | actives 0.36% (n = 350,000);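 active = mean added fluorescence quench of at least 8% versus neutral control, with both replicates also reaching 8%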;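 note: cells transiently co-express mutant CFTR-F508del with the halide-sensitive YFP; corrector assay measuring rescue of mutant channel to the surface after 24 h compound exposure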
miR-122 sensor = blocks miR-122 activity in Huh7 sensor cells. Huh7 miR-122 Renilla luciferase sensor, 48 h; neutral wells = 0, positive control = 100. activation (reporter increase), % at 12.5 µM. actives 0.3% (n = 340,000). AID 602342;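 active = mean replicate activation score at least 90 and every replicate individually at or above 90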;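 note: higher luciferase means less miR-122 activity so hits act as miR-122 inhibitors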
Cneo AK release = causes C. neoformans cell lysis. adenylate kinase release luminescence, 4 h; normalised: neutral wells 0, clomiphene wells 100. lysis activity, % at 15 µM. actives 0.2% (n = 360,000);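 active = mean lysis activity across replicates of at least 80%, whatever share of replicates individually reach that level; inactive = mean lysis activity below 80%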
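Material – log-phase Cryptococcus neoformans yeast cells · Input – 5 × 10^6 yeast cells/mL · Medium – fresh YPD growth medium · Doses – single compound concentration per well · Timing – static 4 h at 37 °C with compound, 1 h detection · Detection – adenylate kinase release luminescence · Read-out – signal increase indicating cell lysis · Control set – Clomiphene as positive lysis control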
Numbers without * were called inactive; . = no result shown; [ ] = remark or other dose. Sampled rows, rich in hits. Any-hit rate of the full collection: about 3.1%.

SMILES	GSIS activator	Ecoli rRNA inh	Env fusion inh	F508del corr	miR-122 sensor	Cneo AK release
Cc1cc(C(=O)Nc2cccc3c2O[C@H](CN(C)Cc2ccc(C(F)(F)F)cc2)[C@@H](C)CN([C@H](C)CO)C3=O)n(C)n1	-10	-8	5[16.7 µM]	1	276*[16.7 µM]	20
CCCN(C)C[C@H]1Oc2ncc(-c3cccc(C(=O)N(C)C)c3)cc2C(=O)N([C@H](C)CO)C[C@@H]1C	7	1	-40[16.7 µM]	-4	-4[16.7 µM]	-2
Cc1ccc(S(=O)(=O)N2CC[C@H]3[C@H](CO)Nc4ccc(-c5ccccc5F)cc4[C@H]32)cc1	21	0	.	-1	39[16.7 µM]	0
Cc1noc(C)c1C(c1ccccc1)S(=O)(=O)c1ccccc1 (centres undefined)	7	.	-3	.	-4	-4
FC(F)(F)c1ccc(NC(=S)NC2CCCCC2)cc1	4	-54*	-9	0	61	37
Cc1cccc(NC(=O)C2CCN(S(=O)(=O)c3ccc4c(c3)OCCCO4)CC2)n1	-55	-8	83*	0	0	.
CCCCc1cc(=O)oc2cc(C)cc(OCC(=O)N3CCC(C(=O)O)CC3)c12	-1	17	.	0	-3	4
CCCNC(=O)N1C[C@H](C)[C@H](OC)CN(C)C(=O)c2ccc(NS(C)(=O)=O)cc2OC[C@@H]1C	15	1	8[16.7 µM]	-1	5[16.7 µM]	1
CC(=O)N(C)C[C@@H]1Oc2cc(C#Cc3ccncc3)ccc2S(=O)(=O)N([C@H](C)CO)C[C@@H]1C	25	2	31[16.7 µM]	1	-9[16.7 µM]	-2
C[C@H]1CN([C@@H](C)CO)C(=O)c2cc(C#Cc3ccccn3)cnc2O[C@H]1CN(C)CC1CCCC1	18	2	.	1	-2[16.7 µM]	.
Cc1oc(-c2cccc(F)c2)nc1CN1CCCCC1CCn1cccn1 (centres undefined)	-6	14	25	-1	.	.
COC(=O)C1=C(C)NC(=O)NC1c1c(O)ccc2ccccc12 (centres undefined)	5	-1	1	-2	-2	5
Cc1cccc(-c2ccc(C3[C@@H]4CN(Cc5cccc(F)c5)C[C@H]3N4)cc2)c1 (some centres undefined)	70*	-56	.	0	.	.
CCCC(=O)Nc1ccc2c(c1)OC[C@@H](C)N(CC1CCOCC1)C[C@@H](C)[C@@H](OC)CN(C)C2=O	0	3	-6[16.7 µM]	-5	.	1
COc1ccc(S(=O)(=O)Nc2ccc3c(c2)C(=O)N([C@H](C)CO)C[C@H](C)[C@H](CN(C)C(=O)Nc2ccccc2)OCCCC[C@H](C)O3)cc1	-16	-1	60*[16.7 µM]	-2	-7[16.7 µM]	5
Cc1ccc(-c2ccc3c(c2)O[C@H](CN(C)C(=O)Nc2ccc(F)cc2)[C@H](C)CN([C@@H](C)CO)S3(=O)=O)cc1	1	-4	-80[16.7 µM]	1	-12[16.7 µM]	1
O=C(C[C@@H]1C=C[C@H](NC(=O)NC2CCCCC2)[C@H](CO)O1)NCc1ccc(F)cc1	5	-1	-9[16.7 µM]	1	-5[16.7 µM]	-3
CC(=O)Cc1nsc(NC(=O)c2ccc(-c3cccc(Cl)c3)o2)n1	42*	-15	-1	-1	-15	-1
COc1ccccc1C#Cc1ccc2c(c1)O[C@H](CN(C)Cc1ccncc1)[C@H](C)CN([C@@H](C)CO)S2(=O)=O	-41	-2	15[16.7 µM]	2	4[16.7 µM]	-2
CCCC#Cc1ccc([C@H]2[C@@H](C#N)N(C(=O)C3CCCC3)[C@H]2CO)cc1	0	1	7[16.7 µM]	3	.	4
Cc1ccc(CSc2ncnc3ccccc23)cc1	-16	-33*	3	0	1	-1
CC1CCN(S(=O)(=O)c2ccc(C(=O)OCc3ccc4c(c3)OCO4)cc2)CC1	142*	.	-8	.	.	2
CCOC(=O)/C=C1/SCC(=O)N1CC(=O)NC12CC3CC(CC(C3)C1)C2	-34	-3	57*	0	-2	-1
O=C(CN(Cc1ccccc1)S(=O)(=O)c1cccc(C(F)(F)F)c1)NC1CCCCC1	0	.	63*	.	0	4

Compound activity: PubChem BioAssay, Broad Institute
